According to ChEMBL document CHEMBL1147969, “Synthesis of some novel heterocyclic compounds derived from diflunisal hydrazide as potential anti-infective and anti-inflammatory agents” (2007):
In brackets after ≈: the same amount, converted by molar mass. Activity calls are given as the source filed them.

Tests used:
Mus musculus [1] = assay: Antiinflammatory activity against BALB/c mouse assessed as inhibition of carrageenan-induced paw edema at 50 mg/kg, po after 4 hrs; assay type: functional
Method in brief: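 Mice were fasted on the last day (water only) and dosed by gavage at 50 mg/kg, suspended in 0.5% methyl cellulose; controls got vehicle, six mice per group. After 60 min, 0.5 mg/mL carrageenan in saline was injected subplantar into the right hind paw, with saline in the left. The right–left thickness difference was read by microcaliper at 4 h. % inhibition = (n−n0)/n×100 versus control.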

Mus musculus [2] = assay: Antinociceptive activity against mouse assessed as paw withdrawal latency at 50 mg/kg, po after 60 mins by hot plate test; assay type: functional
Method in brief: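 Hot plate was set at 55 °C. Latency to jumping or hind-paw licking was recorded before and 60 min after oral dosing at 50 mg/kg, or vehicle, with a 30 s cutoff. Groups had at least eight mice each. Testing was done between 2:00 and 4:00 pm.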

Streptococcus pyogenes [3] = assay: Antimicrobial activity against Streptococcus pyogenes KUKEM676 by disk diffusion method at 300 ug/disc; assay type: functional
Method in brief: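 Mueller-Hinton agar was spread with 10^8 CFU/mL bacteria. 6 mm discs held 300 per disc of test agent, with DMSO discs as negative controls. Plates were incubated 24 h, at 37 °C for clinical strains or 27 °C for plant-associated strains. Zone of inhibition diameter in mm was measured. Each assay was repeated twice.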

Proteus vulgaris [4] = assay: Antimicrobial activity against Proteus vulgaris A161 by disk diffusion method at 10 ug/disc; assay type: functional; conditions: read-out: IZ
Streptococcus pyogenes [5] = assay: Antimicrobial activity against Streptococcus pyogenes ATCC 176 by disk diffusion method at 10 ug/disc; assay type: functional; conditions: read-out: IZ
Proteus vulgaris [6] = assay: Antimicrobial activity against Proteus vulgaris KUKEM1329 by disk diffusion method at 10 ug/disc; assay type: functional; conditions: read-out: IZ
Streptococcus pyogenes [7] = assay: Antimicrobial activity against Streptococcus pyogenes KUKEM676 by disk diffusion method at 10 ug/disc; assay type: functional; conditions: read-out: IZ
Human alphaherpesvirus 1 [8] = assay: Antiviral activity against acyclovir resistant TK positive HSV1 KOS-induced cytopathogenicity at 16 ug/mL; assay type: functional, organism-based
Sindbis virus [9] = assay: Antiviral activity against Sindbis virus-induced cytopathogenicity at 9.6 ug/mL; assay type: functional, organism-based
Human alphaherpesvirus 1 [10] = assay: Antiviral activity against TK positive HSV1 KOS-induced cytopathogenicity at 16 ug/mL; assay type: functional, organism-based
Punta Toro virus = assay: Antiviral activity against Punta Toro virus-induced cytopathogenicity at 16 ug/mL; assay type: functional, organism-based
Coxsackievirus B4 = assay: Antiviral activity against Coxsackie virus B4-induced cytopathogenicity at 16 ug/mL; assay type: functional, organism-based
Sindbis virus [11] = assay: Antiviral activity against Sindbis virus-induced cytopathogenicity at 16 ug/mL; assay type: functional, organism-based
Aspergillus versicolor [12] = assay: Antifungal activity against Aspergillus variecolor at 300 ug/disc after 72 hrs by disk diffusion method; assay type: functional
Method in brief: (§1)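 Disc diffusion was run on potato dextrose agar seeded with 10^4 spore/mL. 6 mm discs each carried 300 per disc of test agent. DMSO-impregnated discs served as negative controls. Plates were incubated 72 h, at 27 °C for plant-associated isolates or 37 °C for clinical isolates. The read-out was inhibition zone diameter in mm. Each assay was repeated twice.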

Aspergillus flavus [13] = assay: Antifungal activity against Aspergillus flavus at 300 ug/disc after 72 hrs by disk diffusion method; assay type: functional; method in brief: as §1
Proteus vulgaris [14] = assay: Antimicrobial activity against Proteus vulgaris A161 […]; assay type: functional
Method in brief: (§2)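 For broth microdilution, inocula came from 12 h broth cultures adjusted to 0.5 McFarland. Test agents in 10% DMSO were serially diluted twofold (7.8–500) in nutrient broth. Wells were shaken 20 s at 300 rpm and incubated 24 h. Clear wells were plated on nutrient agar to check growth. MIC was the lowest concentration inhibiting growth. Each compound was screened twice per organism.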

Proteus vulgaris [15] = assay: Antimicrobial activity against Proteus vulgaris KUKEM1329 by disk diffusion method at 300 ug/disc; assay type: functional; method in brief: as §2
Aspergillus flavus [16] = assay: Antifungal activity against Aspergillus flavus after 72 hrs by agar dilution method; assay type: functional
Method in brief: (§3)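 Fungal isolates were screened on agar dilution plates. Test agents in 10% DMSO were mixed into potato dextrose agar containing 0.5% v/v Tween 20, over a range of 7.8–500. Plates were spot-inoculated with 10^4 spore/mL and held 72 h, at 27 °C for plant isolates or 37 °C for clinical isolates. MIC was the lowest concentration with no growth. Each test was repeated at least twice.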

Aspergillus versicolor [17] = assay: Antifungal activity against Aspergillus variecolor after 72 hrs by agar dilution method; assay type: functional; method in brief: as §3
Trichophyton rubrum [18] = assay: Antifungal activity against Trichophyton rubrum at 300 ug/disc after 72 hrs by disk diffusion method; assay type: functional; method in brief: as §1
Trichophyton rubrum [19] = assay: Antifungal activity against Trichophyton rubrum after 72 hrs by agar dilution method; assay type: functional; method in brief: as §3
Trichophyton benhamiae [20] = assay: Antifungal activity against Trichophyton mentagrophytes after 72 hrs by agar dilution method; assay type: functional, Arthroderma benhamiae; method in brief: as §3
Streptococcus pyogenes [21] = assay: Antimicrobial activity against Streptococcus pyogenes KUKEM676 by microwell dilution method; assay type: functional; method in brief: as §2
Escherichia coli = assay: Antimicrobial activity against Escherichia coli A1 by microwell dilution method; assay type: functional; method in brief: as §2
Enterococcus faecalis = assay: Antimicrobial activity against Enterococcus faecalis ATCC […] by microwell dilution method; assay type: functional; method in brief: as §2
Trichophyton benhamiae [22] = assay: Antifungal activity against Trichophyton mentagrophytes at 300 ug/disc after 72 hrs by disk diffusion method; assay type: functional, Arthroderma benhamiae; method in brief: as §1
Streptococcus pyogenes [23] = assay: Antimicrobial activity against Streptococcus pyogenes ATCC 176 by microwell dilution method; assay type: functional; method in brief: as §2
Human alphaherpesvirus 2 = assay: Antiviral activity against HSV2-induced cytopathogenicity at 16 ug/mL; assay type: functional, organism-based

COc1ccc(Nc2nnc(-c3cc(-c4ccc(F)cc4F)ccc3O)s2)cc1
inhibition in vivo at 50 mg/kg (Mus musculus [1]): 55.3%
Paw withdrawal latency (Mus musculus [2]): 19.2 s

Cc1ccc(Nc2nnc(-c3cc(-c4ccc(F)cc4F)ccc3O)o2)cc1
inhibition in vivo at 50 mg/kg (Mus musculus [1]): 33.8%
Paw withdrawal latency (Mus musculus [2]): 11.1 s

CO/N=C(\C(=O)N[C@@H]1C(=O)N2C(C(=O)[O-])=C(C[N+]3(C)CCCC3)CS[C@H]12)c1csc(N)n1 [CEFEPIME]
MIC (Streptococcus pyogenes [3]): 31.2 µg/mL (≈ 65 µM)

CC1COc2c(N3CCN(C)CC3)c(F)cc3c(=O)c(C(=O)O)cn1c23 (configuration not stated) [OFLOXACIN]
zone of inhibition at 10 µg/disc (Proteus vulgaris [4]): 12 mm
zone of inhibition at 10 µg/disc (Streptococcus pyogenes [5]): 10 mm
zone of inhibition at 10 µg/disc (Proteus vulgaris [6]): 13 mm
zone of inhibition at 10 µg/disc (Streptococcus pyogenes [7]): 13 mm

CCNc1nnc(-c2cc(-c3ccc(F)cc3F)ccc2O)o1
inhibition in vivo at 50 mg/kg (Mus musculus [1]): 36.8%
Paw withdrawal latency (Mus musculus [2]): 11 s

CNc1nnc(-c2cc(-c3ccc(F)cc3F)ccc2O)s1
Activity (Human alphaherpesvirus 1 [8]): Active
Activity (Sindbis virus [9]): Active
Activity (Human alphaherpesvirus 1 [10]): Active
Activity (Punta Toro virus): Active
inhibition in vivo at 50 mg/kg (Mus musculus [1]): 45.4%
Activity (Coxsackievirus B4): Active
Paw withdrawal latency (Mus musculus [2]): 13.5 s
Activity (Sindbis virus [11]): Active

O=C(O)c1cc(-c2ccc(F)cc2F)ccc1O [DIFLUNISAL]
inhibition in vivo at 50 mg/kg (Mus musculus [1]): 24.2%
Paw withdrawal latency (Mus musculus [2]): 19.1 s

Oc1ccc(-c2ccc(F)cc2F)cc1-c1nnc(NC2CCCCC2)o1
inhibition in vivo at 50 mg/kg (Mus musculus [1]): 23.8%
Paw withdrawal latency (Mus musculus [2]): 12 s

CCn1c(-c2cc(-c3ccc(F)cc3F)ccc2O)n[nH]c1=S
MIC (Aspergillus versicolor [12]): 31.2 µg/mL (≈ 93.7 µM)
MIC (Aspergillus flavus [13]): 31.2 µg/mL (≈ 93.7 µM)
inhibition zone (IZ) (Proteus vulgaris [14]): 9 mm
inhibition in vivo at 50 mg/kg (Mus musculus [1]): 46.2%
inhibition zone (IZ) (Proteus vulgaris [15]): 9 mm
inhibition zone (IZ) (Aspergillus flavus [16]): 16 mm
inhibition zone (IZ) (Aspergillus versicolor [17]): 14 mm
Activity (Coxsackievirus B4): Active
Paw withdrawal latency (Mus musculus [2]): 17.1 s
MIC (Trichophyton rubrum [18]): 15.2 µg/mL (≈ 45.7 µM)
inhibition zone (IZ) (Trichophyton rubrum [19]): 16 mm

Oc1ccc(-c2ccc(F)cc2F)cc1-c1n[nH]c(=S)n1C1CCCCC1
inhibition zone (IZ) (Proteus vulgaris [14]): 10 mm
inhibition in vivo at 50 mg/kg (Mus musculus [1]): 64.4%
inhibition zone (IZ) (Proteus vulgaris [15]): 12 mm
Paw withdrawal latency (Mus musculus [2]): 13.2 s
Activity (Sindbis virus [11]): Active

C=CCn1c(-c2cc(-c3ccc(F)cc3F)ccc2O)n[nH]c1=S
MIC (Aspergillus versicolor [12]): 62.5 µg/mL (≈ 181 µM)
MIC (Aspergillus flavus [13]): 31.2 µg/mL (≈ 90.5 µM)
inhibition zone (IZ) (Trichophyton benhamiae [20]): 14 mm
inhibition zone (IZ) (Proteus vulgaris [14]): 10 mm
inhibition in vivo at 50 mg/kg (Mus musculus [1]): 73%
inhibition zone (IZ) (Proteus vulgaris [15]): 9 mm
inhibition zone (IZ) (Streptococcus pyogenes [21]): 14 mm
inhibition zone (IZ) (Escherichia coli): 12 mm
inhibition zone (IZ) (Enterococcus faecalis): 10 mm
inhibition zone (IZ) (Aspergillus flavus [16]): 14 mm
inhibition zone (IZ) (Aspergillus versicolor [17]): 10 mm
MIC (Trichophyton benhamiae [22]): 31.2 µg/mL (≈ 90.5 µM)
inhibition zone (IZ) (Streptococcus pyogenes [23]): 12 mm
MIC (Streptococcus pyogenes [3]): 62.2 µg/mL (≈ 180 µM)
Paw withdrawal latency (Mus musculus [2]): 16.8 s

Oc1ccc(-c2ccc(F)cc2F)cc1-c1nnc(Nc2ccccc2)o1
inhibition in vivo at 50 mg/kg (Mus musculus [1]): 39.5%
Paw withdrawal latency (Mus musculus [2]): 12 s

Oc1ccc(-c2ccc(F)cc2F)cc1-c1n[nH]c(=S)n1-c1ccccc1
Activity (Human alphaherpesvirus 1 [10]): Active
inhibition in vivo at 50 mg/kg (Mus musculus [1]): 36.3%
Paw withdrawal latency (Mus musculus [2]): 16 s

Oc1ccc(-c2ccc(F)cc2F)cc1-c1nnc(NC2CCCCC2)s1
inhibition in vivo at 50 mg/kg (Mus musculus [1]): 41.4%
Paw withdrawal latency (Mus musculus [2]): 12.5 s

CCN[C@@H]1C[C@H](N)[C@@H](O[C@H]2OC(CN)=CC[C@H]2N)[C@H](O)[C@H]1O[C@H]1OC[C@](C)(O)[C@H](NC)[C@H]1O [NETILMICIN]
MIC (Aspergillus versicolor [12]): 62.5 µg/mL (≈ 131 µM)
MIC (Aspergillus flavus [13]): 15.6 µg/mL (≈ 32.8 µM)
MIC (Trichophyton benhamiae [22]): 31.2 µg/mL (≈ 65.7 µM)
MIC (Trichophyton rubrum [18]): 15.6 µg/mL (≈ 32.8 µM)

COc1ccc(-n2c(-c3cc(-c4ccc(F)cc4F)ccc3O)n[nH]c2=S)cc1
inhibition in vivo at 50 mg/kg (Mus musculus [1]): 53.5%
inhibition zone (IZ) (Proteus vulgaris [15]): 10 mm
inhibition zone (IZ) (Streptococcus pyogenes [21]): 9 mm
inhibition zone (IZ) (Enterococcus faecalis): 12 mm
inhibition zone (IZ) (Streptococcus pyogenes [23]): 10 mm
MIC (Streptococcus pyogenes [3]): 125 µg/mL (≈ 304 µM)
Paw withdrawal latency (Mus musculus [2]): 15 s

C=CCNc1nnc(-c2cc(-c3ccc(F)cc3F)ccc2O)s1
Activity (Human alphaherpesvirus 1 [8]): Active
Activity (Human alphaherpesvirus 1 [10]): Active
Activity (Punta Toro virus): Active
inhibition in vivo at 50 mg/kg (Mus musculus [1]): 57.2%
Activity (Coxsackievirus B4): Active
Paw withdrawal latency (Mus musculus [2]): 13.9 s
Activity (Sindbis virus [11]): Active

COc1ccc(Nc2nnc(-c3cc(-c4ccc(F)cc4F)ccc3O)o2)cc1
inhibition in vivo at 50 mg/kg (Mus musculus [1]): 35.3%
Paw withdrawal latency (Mus musculus [2]): 12 s

CNc1nnc(-c2cc(-c3ccc(F)cc3F)ccc2O)o1
inhibition in vivo at 50 mg/kg (Mus musculus [1]): 41.4%
Paw withdrawal latency (Mus musculus [2]): 10.9 s

CCNc1nnc(-c2cc(-c3ccc(F)cc3F)ccc2O)s1
inhibition in vivo at 50 mg/kg (Mus musculus [1]): 50.2%
Paw withdrawal latency (Mus musculus [2]): 13.5 s

Cn1c(-c2cc(-c3ccc(F)cc3F)ccc2O)n[nH]c1=S
inhibition zone (IZ) (Proteus vulgaris [14]): 10 mm
inhibition in vivo at 50 mg/kg (Mus musculus [1]): 56.9%
inhibition zone (IZ) (Proteus vulgaris [15]): 8 mm
Paw withdrawal latency (Mus musculus [2]): 16.4 s

C=CCNc1nnc(-c2cc(-c3ccc(F)cc3F)ccc2O)o1
Activity (Human alphaherpesvirus 2): Active
inhibition in vivo at 50 mg/kg (Mus musculus [1]): 36.6%
Paw withdrawal latency (Mus musculus [2]): 9.8 s

Oc1ccc(-c2ccc(F)cc2F)cc1-c1nnc(Nc2ccccc2)s1
inhibition zone (IZ) (Proteus vulgaris [14]): 14 mm
inhibition in vivo at 50 mg/kg (Mus musculus [1]): 43%
inhibition zone (IZ) (Proteus vulgaris [15]): 16 mm
inhibition zone (IZ) (Escherichia coli): 16 mm
inhibition zone (IZ) (Streptococcus pyogenes [23]): 18 mm
Paw withdrawal latency (Mus musculus [2]): 16.5 s

Cc1ccc(-n2c(-c3cc(-c4ccc(F)cc4F)ccc3O)n[nH]c2=S)cc1
inhibition in vivo at 50 mg/kg (Mus musculus [1]): 51.6%
Paw withdrawal latency (Mus musculus [2]): 14.2 s

Cc1ccc(Nc2nnc(-c3cc(-c4ccc(F)cc4F)ccc3O)s2)cc1
inhibition in vivo at 50 mg/kg (Mus musculus [1]): 43.5%
Paw withdrawal latency (Mus musculus [2]): 14.5 s
